Assay results reported in ChEMBL document CHEMBL4673277, “In silico and in vitro screening for potential anticancer candidates targeting GPR120” (Bioorg Med Chem Lett, 2021).
Active and inactive are the calls of the source. No cut-off for these calls is given here.

Tests used:
SW480 [1] = assay: Anticancer activity against human SW480 cells expressing GPR120 assessed as inhibition of cell viability measured after 24 hrs by alamar blue assay; format: functional, cell-based; details: SW480, 24 h
Outline: (§1)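 SW480 seeded 10,000, 5,000 or 2500 cells/well for 24, 48 or 72 h exposure; 9 serial dilutions 100 to 0.39 μM in 0.5% DMSO medium, not replenished during treatment. Read by 6% alamar blue, 3 h, ex 560/em 590 nm. 50% DMSO defined 0%, 0.5% DMSO 100%; IC50 by non-linear regression. 5 replicates, three experiments.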

SW480 [2] = assay: Anticancer activity against human SW480 cells expressing GPR120 assessed as inhibition of cell viability measured after 72 hrs by alamar blue assay; format: functional, cell-based; outline: as §1
SW480 [3] = assay: Anticancer activity against human SW480 cells expressing GPR120 assessed as inhibition of cell viability measured after 48 hrs by alamar blue assay; format: functional, cell-based; details: SW480, 48 h; outline: as §1
SW480 [4] = assay: Anticancer activity against human SW480 cells expressing GPR120 assessed as inhibition of cell viability at 100 uM measured after 72 hrs by alamar blue assay relative to control; format: functional
Outline: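 SW480 in RPMI1640 + 10% FBS, 37 °C, 5% CO2; seeded 2500 cells/well, exposed 72 h to 100, 10, 1 μM in 0.5% DMSO medium. Medium then replaced by 6% alamar blue, 3 h, fluorescence ex 560/em 590 nm. Six replicates, mean ± SE; viability set relative to vehicle (0.5% DMSO) control.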

SW480 [5] = assay: Anticancer activity against human SW480 cells transfected with scrambled siRNA assessed as inhibition of cell viability 5 uM measured after 24 hrs by alamar blue assay; format: functional, cell-based
Outline: (§2)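 SW480 seeded overnight, transfected with 50 nM human GPR120 27mer siRNA duplex or universal scrambled siRNA duplex (siTran 2.0). Harvested 24 h post-transfection, then exposed to 5 μM, 24 h. Viability read by alamar blue (6%, 3 h, ex 560/em 590 nm). Five replicates, mean ± SE; two-way ANOVA with Tukey test.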

SW480 [6] = assay: Anticancer activity against human SW480 cells transfected with GPR120 siRNA assessed as inhibition of cell viability 5 uM measured after 24 hrs by alamar blue assay; format: functional, cell-based; outline: as §2

Row | IC50 (SW480 [1]) [µM] | IC50 (SW480 [3]) [µM] | SMILES | Activity (SW480 [2]) | inhibition at 100 µM (SW480 [4]) [%] | Activity (SW480 [5]) | Activity (SW480 [6])
1 | 25.5 |  | Cc1ccc(-n2c(SCC(=O)c3ccc(Br)cc3)nc3c(c2=O)C2(CCCC2)Cc2ccccc2-3)cc1 |  |  |  | 
2 | 23.2 | 50 | Cc1ccc(-n2c(SCC(=O)c3ccccc3)nc3c(c2=O)C2(CCCC2)Cc2ccccc2-3)cc1 | Active | > 90 |  | 
3 | 24.3 |  | O=C(CSc1nc2c(c(=O)n1C1CCCC1)C1(CCCC1)Cc1ccccc1-2)c1ccc(Cl)cc1 |  |  |  | 
4 | 68.9 |  | O=C(CSc1nc2c(c(=O)n1CCc1ccccc1)C1(CCCC1)Cc1ccccc1-2)c1ccc(Cl)cc1 |  |  |  | 
5 | 6.79 |  | COc1ccc(-n2c(SCC(=O)c3ccc(Cl)cc3)nc3c(c2=O)C2(CCCC2)Cc2ccccc2-3)cc1 |  |  | Active | Active
6 | 22.9 |  | Cn1c(SCC(=O)c2ccc(Cl)cc2)nc2c(c1=O)C1(CCCC1)Cc1ccccc1-2 |  |  |  | 
7 | 26.6 | 50 | O=C1c2cc(S(=O)(=O)Nc3cccc4ccccc34)ccc2-c2ccc(S(=O)(=O)Nc3cccc4ccccc34)cc21 | Active | > 90 |  | 
8 | 5.89 |  | O=C(CSc1nc2c(c(=O)n1-c1ccccc1)C1(CCCC1)Cc1ccccc1-2)c1ccc(Cl)cc1 |  |  | Active | inactive
